In ChEMBL document CHEMBL3585293, “Design, antiviral and cytostatic properties of isoxazolidine-containing amonafide analogues” (Bioorg Med Chem, 2015):

test system: Cytomegalovirus; assay: Antiviral activity against Cytomegalovirus AD-169 infected in HEL cells assessed as reduction of virus-induced cytopathogenicity; type: functional, organism-based; settings: Human betaherpesvirus 5, AD-169, HEL

Compound | EC50 [µM]
CCOP(=O)(OCC)[C@@H]1C[C@H](C(=O)Nc2cc3c4c(cccc4c2)C(=O)N(CCN2CCCC2)C3=O)ON1C (racemic) | 45
CCOP(=O)(OCC)[C@@H]1C[C@@H](C(=O)Nc2cc3c4c(cccc4c2)C(=O)N(CCN(C)C)C3=O)ON1C (racemic) | 8.9
CCOP(=O)(OCC)[C@@H]1C[C@@H](C(=O)Nc2cc3c4c(cccc4c2)C(=O)N(CCN2CCCC2)C3=O)ON1C (relative stereo) | 8.9
CCOP(=O)(OCC)[C@@H]1C[C@H](C(=O)Nc2cc3c4c(cccc4c2)C(=O)N(CCN(C)C)C3=O)ON1C (racemic) | 37

test system: Cytomegalovirus; assay: Antiviral activity against Cytomegalovirus Davis infected in HEL cells assessed as reduction of virus-induced cytopathogenicity; type: functional, organism-based; settings: Human betaherpesvirus 5, Davis

Compound | EC50 [µM]
CCOP(=O)(OCC)[C@@H]1C[C@H](C(=O)Nc2cc3c4c(cccc4c2)C(=O)N(CCN2CCCC2)C3=O)ON1C (racemic) | 45
CCOP(=O)(OCC)[C@@H]1C[C@@H](C(=O)Nc2cc3c4c(cccc4c2)C(=O)N(CCN(C)C)C3=O)ON1C (racemic) | 8.9
CCOP(=O)(OCC)[C@@H]1C[C@@H](C(=O)Nc2cc3c4c(cccc4c2)C(=O)N(CCN2CCCC2)C3=O)ON1C (relative stereo) | 10.9
CCOP(=O)(OCC)[C@@H]1C[C@H](C(=O)Nc2cc3c4c(cccc4c2)C(=O)N(CCN(C)C)C3=O)ON1C (racemic) | 37

test system: not listed separately; assay: Cytotoxicity against HEL cells assessed as alternation of cell morphology by microscopic analysis; type: cell-based; settings: human

Compound | MCC [µM]
CCOP(=O)(OCC)[C@@H]1C[C@H](C(=O)Nc2cc3c4c(cccc4c2)C(=O)N(CCN2CCCC2)C3=O)ON1C (racemic) | ≥ 100
CCOP(=O)(OCC)[C@@H]1C[C@@H](C(=O)Nc2cc3c4c(cccc4c2)C(=O)N(CCN(C)C)C3=O)ON1C (racemic) | ≥ 100
CCOP(=O)(OCC)[C@@H]1C[C@@H](C(=O)Nc2cc3c4c(cccc4c2)C(=O)N(CCN2CCCC2)C3=O)ON1C (relative stereo) | ≥ 100
CCOP(=O)(OCC)[C@@H]1C[C@H](C(=O)Nc2cc3c4c(cccc4c2)C(=O)N(CCN(C)C)C3=O)ON1C (racemic) | ≥ 100

test system: Human alphaherpesvirus 3; assay: Antiviral activity against Varicella-zoster virus expressing thymidine kinase infected in HEL cells assessed as reduction of virus-induced plaque formation; type: functional, organism-based; settings: Human alphaherpesvirus 3, HEL
In short: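 Plaque-reduction assay in HEL cells. TK+ VZV strains were Oka and YS; TK- strains were 07-1 and YS-R. Virus input was 100 PFU, with graded compound concentrations. Plaques were counted once formation was complete in untreated infected controls. […] Two independent experiments were run.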

Compound | EC50 [µM]
CCOP(=O)(OCC)[C@@H]1C[C@H](C(=O)Nc2cc3c4c(cccc4c2)C(=O)N(CCN2CCCC2)C3=O)ON1C (racemic) | > 20
CCOP(=O)(OCC)[C@@H]1C[C@@H](C(=O)Nc2cc3c4c(cccc4c2)C(=O)N(CCN(C)C)C3=O)ON1C (racemic) | 14
CCOP(=O)(OCC)[C@@H]1C[C@@H](C(=O)Nc2cc3c4c(cccc4c2)C(=O)N(CCN2CCCC2)C3=O)ON1C (relative stereo) | > 20
CCOP(=O)(OCC)[C@@H]1C[C@H](C(=O)Nc2cc3c4c(cccc4c2)C(=O)N(CCN(C)C)C3=O)ON1C (racemic) | ≥ 11

test system: Human alphaherpesvirus 3; assay: Antiviral activity against thymidine kinase-deficient Varicella-zoster virus infected in HEL cells assessed as reduction of virus-induced plaque formation; type: functional, organism-based; settings: Human alphaherpesvirus 3, HEL
In short: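 Plaque-reduction assay in HEL cells. TK+ VZV strains were Oka and YS; TK- strains were 07-1 and YS-R. Virus input was 100 PFU, with graded compound concentrations. Plaques were counted once formation was complete in untreated infected controls. Two independent experiments were run.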

Compound | EC50 [µM]
CCOP(=O)(OCC)[C@@H]1C[C@H](C(=O)Nc2cc3c4c(cccc4c2)C(=O)N(CCN2CCCC2)C3=O)ON1C (racemic) | > 20
CCOP(=O)(OCC)[C@@H]1C[C@@H](C(=O)Nc2cc3c4c(cccc4c2)C(=O)N(CCN(C)C)C3=O)ON1C (racemic) | 26
CCOP(=O)(OCC)[C@@H]1C[C@@H](C(=O)Nc2cc3c4c(cccc4c2)C(=O)N(CCN2CCCC2)C3=O)ON1C (relative stereo) | > 20
CCOP(=O)(OCC)[C@@H]1C[C@H](C(=O)Nc2cc3c4c(cccc4c2)C(=O)N(CCN(C)C)C3=O)ON1C (racemic) | 20

test system: Human alphaherpesvirus 1; assay: Antiviral activity against Herpes simplex virus 1 KOS infected in HEL cells assessed as reduction of virus-induced cytopathogenicity; type: functional, organism-based; settings: Human alphaherpesvirus 1, KOS

Compound | EC50 [µM]
CCOP(=O)(OCC)[C@@H]1C[C@H](C(=O)Nc2cc3c4c(cccc4c2)C(=O)N(CCN2CCCC2)C3=O)ON1C (racemic) | > 100
CCOP(=O)(OCC)[C@@H]1C[C@@H](C(=O)Nc2cc3c4c(cccc4c2)C(=O)N(CCN(C)C)C3=O)ON1C (racemic) | 45
CCOP(=O)(OCC)[C@@H]1C[C@@H](C(=O)Nc2cc3c4c(cccc4c2)C(=O)N(CCN2CCCC2)C3=O)ON1C (relative stereo) | 45
CCOP(=O)(OCC)[C@@H]1C[C@H](C(=O)Nc2cc3c4c(cccc4c2)C(=O)N(CCN(C)C)C3=O)ON1C (racemic) | 50

test system: Human alphaherpesvirus 1; assay: Antiviral activity against thymidine kinase-deficient acyclovir-resistant Herpes simplex virus 1 KOS infected in HEL cells assessed as reduction of virus-induced cytopathogenicity; type: functional, organism-based; settings: Human alphaherpesvirus 1, KOS

Compound | EC50 [µM]
CCOP(=O)(OCC)[C@@H]1C[C@H](C(=O)Nc2cc3c4c(cccc4c2)C(=O)N(CCN2CCCC2)C3=O)ON1C (racemic) | > 100
CCOP(=O)(OCC)[C@@H]1C[C@@H](C(=O)Nc2cc3c4c(cccc4c2)C(=O)N(CCN(C)C)C3=O)ON1C (racemic) | 45
CCOP(=O)(OCC)[C@@H]1C[C@@H](C(=O)Nc2cc3c4c(cccc4c2)C(=O)N(CCN2CCCC2)C3=O)ON1C (relative stereo) | 45
CCOP(=O)(OCC)[C@@H]1C[C@H](C(=O)Nc2cc3c4c(cccc4c2)C(=O)N(CCN(C)C)C3=O)ON1C (racemic) | 50

test system: Human alphaherpesvirus 2; assay: Antiviral activity against Herpes simplex virus 2 G infected in HEL cells assessed as reduction of virus-induced cytopathogenicity; type: functional, organism-based; settings: Human alphaherpesvirus 2, strain G

Compound | EC50 [µM]
CCOP(=O)(OCC)[C@@H]1C[C@H](C(=O)Nc2cc3c4c(cccc4c2)C(=O)N(CCN2CCCC2)C3=O)ON1C (racemic) | 58
CCOP(=O)(OCC)[C@@H]1C[C@H](C(=O)Nc2cc3c4c(cccc4c2)C(=O)N(CCN(C)C)C3=O)ON1C (racemic) | 50

test system: Coxsackievirus B4; assay: Antiviral activity against Coxsackievirus B4 infected in African green monkey Vero cells assessed as reduction of virus-induced cytopathogenicity; type: functional, organism-based; settings: Enterovirus B
In short: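 Confluent Vero (Coxsackie B4) or HeLa (vesicular stomatitis virus) monolayers in 96-well plates were inoculated with 100 CCID50 virus or 20 PFU and incubated with varying compound concentrations. Cytopathicity was scored once complete in untreated infected controls. […] Two separate experiments were run.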

Compound | EC50 [µM]
NC(=O)c1ncn([C@@H]2O[C@H](CO)[C@@H](O)[C@H]2O)n1 [RIBAVIRIN] | > 250

test system: Punta Toro virus; assay: Antiviral activity against Punta Toro virus infected in African green monkey Vero cells assessed as reduction of virus-induced cytopathogenicity; type: functional, organism-based; settings: not given
In short: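 Confluent Vero monolayers were infected with 100 CCID50 of virus and then incubated with a range of compound concentrations. Viral cytopathicity was scored once it was complete in untreated infected control cultures. […] Two independent experiments were run.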

Compound | EC50 [µM]
NC(=O)c1ncn([C@@H]2O[C@H](CO)[C@@H](O)[C@H]2O)n1 [RIBAVIRIN] | 112

test system: not listed separately; assay: Cytotoxicity against African green monkey Vero cells assessed as alternation of cell morphology by microscopic analysis; type: cell-based; settings: chlorocebus sabaeus
In short: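 Vero cells were exposed to graded compound concentrations. MCC is the lowest concentration producing a microscopically detectable change in cell morphology. Two experiments were run.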

Compound | MCC [µM]
NC(=O)c1ncn([C@@H]2O[C@H](CO)[C@@H](O)[C@H]2O)n1 [RIBAVIRIN] | > 250

test system: L1210; assay: Cytotoxicity against mouse L1210 cells assessed as inhibition of cell proliferation; type: functional, cell-based; settings: not given

Compound | IC50 [nM]
CCOP(=O)(OCC)[C@@H]1C[C@H](C(=O)Nc2cc3c4c(cccc4c2)C(=O)N(CCN2CCCC2)C3=O)ON1C (racemic) | 4400
CCOP(=O)(OCC)[C@@H]1C[C@@H](C(=O)Nc2cc3c4c(cccc4c2)C(=O)N(CCN(C)C)C3=O)ON1C (racemic) | 1500
CCOP(=O)(OCC)[C@@H]1C[C@@H](C(=O)Nc2cc3c4c(cccc4c2)C(=O)N(CCN2CCCC2)C3=O)ON1C (relative stereo) | 1700
CCOP(=O)(OCC)[C@@H]1C[C@H](C(=O)Nc2cc3c4c(cccc4c2)C(=O)N(CCN(C)C)C3=O)ON1C (racemic) | 2900

test system: CCRF-CEM; assay: Cytotoxicity against human CEM cells assessed as inhibition of cell proliferation; type: functional, cell-based; settings: not given

Compound | IC50 [µM]
CCOP(=O)(OCC)[C@@H]1C[C@H](C(=O)Nc2cc3c4c(cccc4c2)C(=O)N(CCN2CCCC2)C3=O)ON1C (racemic) | 12
CCOP(=O)(OCC)[C@@H]1C[C@@H](C(=O)Nc2cc3c4c(cccc4c2)C(=O)N(CCN(C)C)C3=O)ON1C (racemic) | 3.4
CCOP(=O)(OCC)[C@@H]1C[C@@H](C(=O)Nc2cc3c4c(cccc4c2)C(=O)N(CCN2CCCC2)C3=O)ON1C (relative stereo) | 3.9
CCOP(=O)(OCC)[C@@H]1C[C@H](C(=O)Nc2cc3c4c(cccc4c2)C(=O)N(CCN(C)C)C3=O)ON1C (racemic) | 6

test system: HeLa; assay: Cytotoxicity against human HeLa cells assessed as inhibition of cell proliferation; type: functional, cell-based; settings: not given

Compound | IC50 [nM]
CCOP(=O)(OCC)[C@@H]1C[C@H](C(=O)Nc2cc3c4c(cccc4c2)C(=O)N(CCN2CCCC2)C3=O)ON1C (racemic) | 3000
CCOP(=O)(OCC)[C@@H]1C[C@@H](C(=O)Nc2cc3c4c(cccc4c2)C(=O)N(CCN(C)C)C3=O)ON1C (racemic) | 1800
CCOP(=O)(OCC)[C@@H]1C[C@@H](C(=O)Nc2cc3c4c(cccc4c2)C(=O)N(CCN2CCCC2)C3=O)ON1C (relative stereo) | 1100
CCOP(=O)(OCC)[C@@H]1C[C@H](C(=O)Nc2cc3c4c(cccc4c2)C(=O)N(CCN(C)C)C3=O)ON1C (racemic) | 3300

test system: CCRF-CEM; assay: Potency index, ratio of 5-Fluorouracil IC50 to compound IC50 for human CEM cells; type: functional; settings: not given

Compound | Ratio IC50
CCOP(=O)(OCC)[C@@H]1C[C@@H](C(=O)Nc2cc3c4c(cccc4c2)C(=O)N(CCN(C)C)C3=O)ON1C (racemic) | 5
CCOP(=O)(OCC)[C@@H]1C[C@@H](C(=O)Nc2cc3c4c(cccc4c2)C(=O)N(CCN2CCCC2)C3=O)ON1C (relative stereo) | 5

test system: MDCK; assay: Cytotoxicity against MDCK cells assessed cell viability by MTS assay; type: cell-based, Canis lupus familiaris; settings: dog
In short: (§1)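 Cells were exposed to a range of compound concentrations. Viability was measured by the colorimetric formazan-based MTS assay.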

Compound | CC50 [µM]
CCOP(=O)(OCC)[C@@H]1C[C@H](C(=O)Nc2cc3c4c(cccc4c2)C(=O)N(CCN2CCCC2)C3=O)ON1C (racemic) | > 100
CCOP(=O)(OCC)[C@@H]1C[C@@H](C(=O)Nc2cc3c4c(cccc4c2)C(=O)N(CCN(C)C)C3=O)ON1C (racemic) | 75.2
CCOP(=O)(OCC)[C@@H]1C[C@@H](C(=O)Nc2cc3c4c(cccc4c2)C(=O)N(CCN2CCCC2)C3=O)ON1C (relative stereo) | 87.3
CCOP(=O)(OCC)[C@@H]1C[C@H](C(=O)Nc2cc3c4c(cccc4c2)C(=O)N(CCN(C)C)C3=O)ON1C (racemic) | > 100

test system: not listed separately; assay: Cytotoxicity against CRFK cells assessed cell viability by MTS assay; type: cell-based, Felis catus; settings: cat; in short: as §1

Compound | CC50 [µM]
CCOP(=O)(OCC)[C@@H]1C[C@H](C(=O)Nc2cc3c4c(cccc4c2)C(=O)N(CCN2CCCC2)C3=O)ON1C (racemic) | 89.1
CCOP(=O)(OCC)[C@@H]1C[C@@H](C(=O)Nc2cc3c4c(cccc4c2)C(=O)N(CCN(C)C)C3=O)ON1C (racemic) | 95.2
CCOP(=O)(OCC)[C@@H]1C[C@@H](C(=O)Nc2cc3c4c(cccc4c2)C(=O)N(CCN2CCCC2)C3=O)ON1C (relative stereo) | > 100
CCOP(=O)(OCC)[C@@H]1C[C@H](C(=O)Nc2cc3c4c(cccc4c2)C(=O)N(CCN(C)C)C3=O)ON1C (racemic) | 62.2

test system: HeLa; assay: Cytotoxicity against human HeLa cells assessed as reduction of cell survival after 48 hrs by MTT assay; type: functional, cell-based; settings: not given

Compound | IC50 [µM]
CCOP(=O)(OCC)C1CC(c2ccc3ccccc3c2)ON1C (configuration not stated) | 50

test system: K562; assay: Cytotoxicity against human K562 cells assessed as reduction of cell survival after 48 hrs by MTT assay; type: functional, cell-based; settings: K562, 48 h

Compound | IC50 [µM]
CCOP(=O)(OCC)C1CC(c2cccc3ccccc23)ON1C (configuration not stated) | 90
